Screens (PubChem)
In the library only some 2.1% were active in any assay of this set; here they are far more common.
CRFBP-R2 block – CRF-BP/CRF-R2 complex antagonism. HEK293 CRF-R2/CRF-BP, CRF-induced calcium fluorescence. inhibition, % at 11.8 µM. 350,000 compounds, 0.59% hits. AID 588475;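 active = inhibition of the ligand-induced calcium signal above about 50% at the single tested concentration, limit read from the data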
Cardio protect – protects H9c2 cardiomyocytes from peroxide injury; H2O2 injury protection, ATPLite, 2 h; 360,000 compounds, 0.63% hits; AID 588492; protection from H2O2 cell death, % at 20 µM;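 active = compounds giving at least 50% protection of heart cells from peroxide-induced death in the single-dose screen, raw or plate-pattern-corrected value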;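 also: 0% = DMSO wells with peroxide and 100% = DMSO wells without peroxide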
hiPSC survival – hiPSC single-cell survival enhancement; ATPlite luminescence; 100% = ROCK inhibitor wells, 0% = DMSO; survival enhancement, % at 20 µM; 360,000 compounds, 0.044% hits; AID 602274; in the data active = survival enhancement above about 18%;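 also: cells exposed to compounds for 16 hours before the ATP read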
MIN6 prolif – induces beta-cell replication in MIN6 cells; proliferation, % at 10 µM; MIN6 cells proliferation, ATPlite luminescence, 48 h; cells starved in 0.2% serum; 100% = growth in 10% serum; 330,000 compounds, 0.29% hits;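 active = compounds whose signal lies at least 3.5 SD above the mean of all wells on their plate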;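 also: 0% = DMSO-treated cells in low-serum medium and 100% = 10% serum control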
UCH37 inh – inhibitors of human deubiquitinating enzyme UCH37; AID 588478; inhibition, % (no concentration beside the values); purified proteasome/UCH37, Ub-AMC cleavage fluorescence; Q9Y5K5; 330,000 compounds, 0.33% hits;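 active = mean inhibition over replicate wells above about 20%, limit read from the data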;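 also: 0% = compound-free wells with enzyme and 100% = wells lacking proteasome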
Target sequence (Q9Y5K5 whole entry, looked up): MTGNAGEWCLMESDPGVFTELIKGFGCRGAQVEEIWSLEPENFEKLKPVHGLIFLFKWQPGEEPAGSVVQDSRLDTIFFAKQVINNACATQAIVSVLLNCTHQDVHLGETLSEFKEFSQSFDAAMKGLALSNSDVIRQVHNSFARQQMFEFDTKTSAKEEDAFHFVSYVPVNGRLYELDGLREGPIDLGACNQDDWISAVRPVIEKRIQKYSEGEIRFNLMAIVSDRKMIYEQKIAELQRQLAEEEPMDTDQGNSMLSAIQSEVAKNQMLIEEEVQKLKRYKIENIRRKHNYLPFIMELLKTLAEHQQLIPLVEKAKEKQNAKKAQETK
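Material: human UCH37 enzyme supplied as purified proteasome complex. Measure: % inhibition of Ub-AMC cleavage fluorescence. Medium: pH 7.4 Tris-HCl (50 mM) with ovalbumin, ATP-MgCl2, DTT. Times: 30 min preincubation with enzyme, 25 min cleavage at room temperature. Detection: AMC fluorescence intensity at 355/460 nm.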
CRFBP-R2 agonist – CRF-BP/CRF-R2 complex agonism; HEK293 CRF-R2/CRF-BP, calcium dye fluorescence (FLIPR); percent of saturating CRF peptide response; activation, % at 13.2 µM; 350,000 compounds, 0.46% hits;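 active = activation of at least 50%, plus an integration ratio under a set limit after plate pattern correction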;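 also: plate controls were neutral control wells without compound for no effect and CRF at EC100 for full effect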
UCH37 confirm – UCH37 Ub-AMC cleavage inhibition, confirmed | 480 compounds, 27% hits | inhibition, % at 20 µM | Proteasome-bound UCH37, Ub-AMC cleavage fluorescence | shares compounds with UCH37 inh | AID 624100;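 active = average inhibition over replicates above about 50%, so the earlier screening hit is confirmed, limit read from the data; inactive = the rest, counted as false positives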;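 also: based on cleavage rate fitted by regression over a 30 min kinetic read; 0% = proteasome plus Ub-AMC and 100% = Ub-AMC without proteasome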
Numbers without * were called inactive; x = not tested or not shown.

SMILES	CRFBP-R2 block	Cardio protect	hiPSC survival	MIN6 prolif	UCH37 inh	CRFBP-R2 agonist	UCH37 confirm
CC(=NNc1nc(-c2ccccn2)nc2ccccc12)c1ccc(F)cc1	x	x	x	x	8	x	x
COCc1nnc(NC(=O)c2ccc(S(=O)(=O)N3CCCc4ccccc43)cc2)o1	22	12	0	-5	0	-2	x
COc1ccc([C@H]2CC(=O)C=C(c3ccc(-c4ccccc4)c(F)c3)C2)cc1OC	-7	-4	-1	-2	41*	2	7
COC(=O)c1cccc(-c2ccc(C(c3c(C)[nH][nH]c3=O)c3c(C)[nH][nH]c3=O)o2)c1	0	9	-1	-5	40*	-4	57*
O=C(NC(=S)Nc1ccc(Oc2ccc(Cl)cc2)cc1)c1ccccc1	-26	-18	-1	-2	47*	3	6
C/C(=C\C(=O)C(F)(F)F)Nc1ccc(C(F)(F)F)cc1	2	32	-2	-2	46*	3	6
CCOc1c(O)ccc(/C=C2\SC(=S)NC2=O)c1[N+](=O)[O-]	-3	-6	1	-3	59*	-1	63*
Cc1ccc(S(=O)(=O)NN=Cc2cc(Br)ccc2O)cc1	x	x	x	x	5	x	x
COC(=O)NN=Cc1cc(Cl)cc(Cl)c1OCc1ccccc1	x	x	x	x	3	x	x
CC(=NNc1nc(C)cc(C)n1)c1ccc(N2CCOCC2)cc1	x	x	x	x	6	x	x
C/C(C=Nn1c(-c2cc(C)[nH]n2)n[nH]c1=S)=C\c1ccccc1	x	x	x	x	6	x	x
Cc1[nH]n(-c2ccc(Cl)cc2)c(=O)c1C=Nn1c(C)nc2ccccc2c1=O	x	x	x	x	4	x	x
Cc1nn(-c2ccccc2)c(N2CCCC2)c1C=NNC(=S)Nc1ccccc1F	x	x	x	x	-7	x	x
O=C(NCc1cccnc1)C(=O)NN=Cc1ccccc1[N+](=O)[O-]	x	x	x	x	6	x	x
CCN1C(=O)/C(=C/C=C2/CCCN2C)OC1=S	-15	-2	0	0	29*	47	36
CCC(=O)N(C1=C(NC)C(=O)c2ccccc2C1=O)C(C)C	-3	-8	-5	-3	33*	-1	42
CCOc1cc(-c2cc(-c3ccccc3)nc(N)c2C#N)ccc1O	33	2	0	-4	-79	-1	x
CC(=O)Nc1sc(N/N=C/c2ccc(C)cc2)nc1-c1ccc(C)cc1	-21	-3	-1	0	x	-5	x
C#CCOCCOCCOCCNc1nc(N2CCN(C(=O)Cn3cc(CCO)nn3)CC2)nc(N2CCN(C(=O)[C@H]([C@@H](C)O)n3cc(CCCCN)nn3)CC2)n1	4	1	2	1	38*	-2	19
CC[C@]1(c2cccc(C)c2)C(=O)N(C(=O)OC)N1C(=O)OC	-10	10	-2	-9	35*	2	-6
O=C(O)COc1ccccc1C=NNC(=O)CNC(=O)c1ccco1	x	x	x	x	6	x	x
O=C1NC(=O)C(=Cc2ccccc2[N+](=O)[O-])S1	-2	-13	-2	x	86*	-1	99*
CCCCCc1ccc(-c2cn(Cc3cccc(OC)c3)nn2)cc1	2	-8	-2	-3	4	1	x
CCOc1cc(C=NNC(=O)c2ccc(C)nc2)cc([N+](=O)[O-])c1O	x	x	x	x	27*	x	24
CC1=CC(=NOS(=O)(=O)c2ccccc2)C(C(C)C)=CC1=O	x	x	x	x	3	x	x
O=C1CCCC2=C1C(c1ccc3c(c1)OCO3)c1c([nH]n(-c3ccccc3)c1=O)N2 (stereo not drawn)	22	1	3	-3	32*	3	33
CC(C)[n+]1ccn(C2=C([O-])c3ccccc3C(=O)/C2=N\S(=O)(=O)c2ccccc2)c1	4	-11	0	2	39*	2	23
COc1ccccc1N1CCN(N=Cc2cc(OC)c(O)c(OC)c2)CC1	x	x	x	x	1	x	x
COc1ccccc1N1C(=O)C2C(C(=O)c3ccccc3)=NN(c3ccccc3)C2C1=O (stereo not drawn)	-35	-4	-1	-1	-45	38	x
Cn1c(Cl)c(C=NOC(=O)C2CC2)c2ccccc21	x	x	x	x	1	x	x
